Published values collected from several papers.
Each line is one published result; the experiments were not run side by side.
Matrix: plasma

Structure (SMILES)	system	conditions	half-life
[2H]c1cc(C)c(NC(=O)c2cnc(Nc3cc(N4CCCCC4)nc(C)n3)s2)c(Cl)c1	male Sprague-Dawley rat	intravenous, 1 mg/kg	1.7 h
COc1ccc(-c2coc3cc(O)cc(O)c3c2=O)cc1	rat	intravenous, 2 mg/kg	0.19 h
Cc1cc(S(=O)(=O)N[C@H]2CC[C@H](CN3CCN(c4ccc(C5CCC(=O)NC5=O)c(Cl)c4)CC3)CC2)ccc1Nc1ncc(C(F)(F)F)c(N2CCC[C@](C)(O)C2)n1 (some centres unmarked)	rat	intravenous, 2 mg/kg	2.9 h
Cc1nc(Nc2ncc(C(=O)Nc3c(C)cccc3Cl)s2)cc(N2CC[C@H](N)C2)n1	male Sprague-Dawley rat	intravenous, 1 mg/kg	3.8 h
CCN(CC)Cc1ccc2cc(COC(=O)Nc3ccc(C(=O)NO)cc3)ccc2c1	male Sprague-Dawley rat	oral, 10 mg/kg	19.7 h
Cc1cc(S(=O)(=O)NC2CC(N3CCN(CC4CCN(c5ccc(NC6CCC(=O)NC6=O)cc5C)CC4)CC3)C2)ccc1Nc1ncc(C(F)(F)F)c(N2CCC[C@](C)(O)C2)n1 (some centres unmarked)	rat	intravenous, 2 mg/kg	5.3 h
CC(C)(N)COCC(=O)N1CCC[C@H](C(=O)NCc2nc(-c3ccc(C(F)(F)F)cc3)cs2)C1	male Sprague-Dawley rat	oral, 3 mg/kg	7.3 h
C[C@@]12C[C@@]3(O)O[C@@H](O1)[C@]1(COC(=O)c4ccccc4)[C@H]3C[C@@]12O[C@@H]1O[C@H](CO)[C@@H](O)[C@H](O)[C@H]1O	male Sprague-Dawley rat	oral, 80 mg/kg	11.4 h
C[C@H]1Oc2cc(cnc2N)-c2c(nn(C)c2C#N)CN(C)C(=O)c2ccc(F)cc21	male Sprague-Dawley rat	oral, 50 mg/kg, single dose	17.6 h
COCC(=O)N1CCC[C@H](C(=O)NCc2nc(-c3ccc(C#N)cc3)cs2)C1	male Sprague-Dawley rat	oral, 3 mg/kg	2.4 h
CNS(=O)(=O)c1ccc(Nc2ncc(C(F)(F)F)c(N3CCC(C)(O)CC3)n2)c(C)c1	rat	intravenous, 2 mg/kg	0.7 h
CCCCC(=O)Nc1ccc(-c2ccc3ncn(CCC)c(=O)c3c2)cn1	male rat	oral, 10 mg/kg	1.09 h
C[C@H]1CN(c2ccc(C3CCC(=O)NC3=O)cc2F)CCN1CC12CCC(NS(=O)(=O)c3ccc(Nc4ncc(C(F)(F)F)c(N5CCC[C@](C)(O)C5)n4)c(F)c3)(CC1)CO2 (some centres unmarked)	rat	intravenous, 2 mg/kg	3.4 h
COc1cc(-c2cc(C(C)=O)n3ccccc23)c(OC)cc1Cn1ccnc1	male Sprague-Dawley rat	intravenous, 5 mg/kg	0.75 h
O=C1CCC(N2Cc3cc(C4CCN(Cc5ccccc5)CC4)ccc3C2=O)C(=O)N1 (centres unmarked)	male Sprague-Dawley rat	oral, 3 mg/kg	1.31 h
C=CC(=O)N1CCC[C@@H](n2nc(-c3ccc(Oc4ccccc4)cc3)c3c(N)ncnc32)C1	male Wistar rat	oral, 40 mg/kg	2.5 h

Structure (SMILES)	system	conditions	half-life
CCONC(=O)N1CCC[C@H](C(=O)NCc2nc(-c3ccc(C#N)cc3)cs2)C1	male Sprague-Dawley rat	intravenous, 1 mg/kg	2.2 h
CNC(=O)c1cc(Oc2ccc(NC(=O)Nc3ccc(Cl)c(C(F)(F)F)c3)cc2)ccn1	male Sprague-Dawley rat	oral, 100 mg/kg, single dose	13.8 h
C=CC(=O)N1CCC([C@@H]2CCNc3c(C(N)=O)c(-c4ccc(Oc5ccccc5)cc4)nn32)CC1	Sprague-Dawley rat	oral, 16 mg/kg	2.24 h
C[C@H]1CN(CC2CCN(c3ccc(C4CCC(=O)NC4=O)cc3F)CC2)CC[C@H]1NS(=O)(=O)c1ccc(Nc2ncc(C(F)(F)F)c(N3CCC[C@](C)(O)C3)n2)c(F)c1 (some centres unmarked)	rat	intravenous, 2 mg/kg	4.6 h
CCCCCCCCCC(=O)N[C@@H](Cc1c[nH]c2ccccc12)C(=O)N[C@H](CC(N)=O)C(=O)N[C@@H](CC(=O)O)C(=O)N[C@@H]1C(=O)NCC(=O)N[C@@H](CCCN)C(=O)N[C@@H](CC(=O)O)C(=O)N[C@H](C)C(=O)N[C@@H](CC(=O)O)C(=O)NCC(=O)N[C@H](CO)C(=O)N[C@@H]([C@H](C)CC(=O)O)C(=O)N[C@@H](CC(=O)c2ccccc2N)C(=O)O[C@@H]1C	male Wistar rat	subcutaneous, 125 mg/kg, single dose	2.6 h
CCOCC(=O)N1CCC[C@H](C(=O)NCc2nc(-c3ccc(C#N)nc3)cs2)C1	male Sprague-Dawley rat	oral, 3 mg/kg	1.6 h
Cc1cc(S(=O)(=O)N[C@H]2CC[C@H](N3CCN(CC4CCN(c5cccc6c5n(C)c(=O)n6C5CCC(=O)NC5=O)CC4)CC3)CC2)ccc1Nc1ncc(C(F)(F)F)c(N2CCC[C@](C)(O)C2)n1 (some centres unmarked)	rat	intravenous, 2 mg/kg	4.3 h
CC(=O)c1c(C)c2cnc(Nc3ccc(N4CCNCC4)cn3)nc2n(C2CCCC2)c1=O	male Sprague-Dawley rat	intravenous, 5 mg/kg	2.1 h
COCC(=O)N1CCC[C@H](C(=O)NCc2nc(-c3ccccc3)cs2)C1	male Sprague-Dawley rat	oral, 3 mg/kg	3.9 h
CC[C@H](C)[C@H](NC(=O)[C@@H]1CCCN1C(=O)CNC(=O)[C@H](Cc1ccccc1)NC(=O)[C@H](CC(N)=O)NC(=O)[C@H](CC(N)=O)NC(=O)[C@H](CO)NC(=O)[C@H](CO)NC(=O)[C@H](Cc1c[nH]cn1)NC(=O)[C@H](CCCNC(=N)N)NC(=O)[C@H](CC(C)C)NC(=O)[C@H](Cc1ccccc1)NC(=O)[C@H](CCC(=O)O)NC(=O)[C@H](C)NC(=O)[C@H](CC(C)C)NC(=O)[C@H](CCCNC(=N)N)NC(=O)[C@H](CCC(N)=O)NC(=O)[C@@H](NC(=O)[C@H](C)NC(=O)[C@@H]1CSSC[C@H](NC(=O)[C@H](CCCCN)NC(=O)CC[C@H](NC(=O)CCCCCCCCCCCCCCCCCCC(=O)O)C(=O)O)C(=O)N[C@@H](CC(N)=O)C(=O)N[C@@H]([C@@H](C)O)C(=O)N[C@@H](C)C(=O)N[C@@H]([C@@H](C)O)C(=O)N1)[C@@H](C)O)C(=O)N[C@@H](CC(C)C)C(=O)N1CCC[C@H]1C(=O)N1CCC[C@H]1C(=O)N[C@H](C(=O)N[C@@H](CC(N)=O)C(=O)N[C@H](C(=O)NCC(=O)N[C@@H](CO)C(=O)N[C@@H](CC(N)=O)C(=O)N[C@H](C(=O)N1CCC[C@H]1C(N)=O)[C@@H](C)O)C(C)C)[C@@H](C)O	male Sprague-Dawley rat	subcutaneous, 30 nmol/kg, single dose	26.8 h
CONC(=O)c1cccc2c1cc(C)n2-c1nc2c(c(NCc3ccccc3)n1)CCCN2	male Sprague-Dawley rat	oral, 10 mg/kg, single dose	1.15 h
Cc1cc(S(=O)(=O)NC2CC(N3CCN(CC4CCN(c5ccc6c(c5F)n(C)c(=O)n6C5CCC(=O)NC5=O)CC4)CC3)C2)ccc1Nc1ncc(C(F)(F)F)c(N2CCCC(C)(O)C2)n1 (centres unmarked)	rat	intravenous, 2 mg/kg	7.2 h
CCOCC(=O)N1CCC[C@H](C(=O)NCc2nc(-c3ccc(C)nc3)cs2)C1	male Sprague-Dawley rat	oral, 3 mg/kg	1.9 h
COc1nc(-c2cccc(-c3ccccc3)c2C)ccc1CNCCNC(=O)CCCCCCCCCCC(=O)N1CCN(CCNC(=O)c2cc3c(=O)n4cccc(C)c4nc3n(CCc3cccs3)c2=N)CC1	male Sprague-Dawley rat	intravenous, 2 mg/kg	5.8 h
C[C@]1(O)CCCN(c2nc(Nc3ccc(S(=O)(=O)N[C@@H]4CCN(CC5CCN(c6ccc(C7CCC(=O)NC7=O)cc6F)CC5)C[C@H]4F)cc3F)ncc2C(F)(F)F)C1 (some centres unmarked)	rat	intravenous, 2 mg/kg	5.1 h
Cc1cc2c(C(N)=O)cccc2n1-c1nc2c(c(NCc3ccccc3)n1)CCCN2	male Sprague-Dawley rat	oral, 10 mg/kg, single dose	1.2 h
